# Data published in ChEMBL document CHEMBL2417506, “Synthesis and antiprotozoal activity of original porphyrin precursors and derivatives” (Eur J Med Chem, 2013).
# Activity calls are given as the source filed them. No cut-off for these calls is given here.
# What was measured:
# Plasmodium berghei [1] = assay: Antimalarial activity against chloroquine-sensitive Plasmodium berghei NK-173 infected in Swiss albino mouse assessed as host survival at 100 mg/kg, ip bid for 3 days measured on day 30; type: functional; conditions: NK-173, ip, route intraperitoneal
# Procedure, shortened: (§1)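 Female Swiss albino mice (18–20 g) were infected i.v. on day 0 with 10^6 parasitized RBC in 0.2 ml PBS from a donor mouse, in groups of 10. Dosing was i.p. over days 0–3 and stopped if toxicity appeared. Chloroquine control was 100 µmoles/kg. Giemsa tail smears and RBC counts were taken on days 4, 7, 8, 9, 10 and 14. Mice were followed for deaths.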
# Mus musculus [2] = assay: Toxicity in chloroquine-sensitive Plasmodium berghei NK-173 infected Swiss albino mouse assessed as mortality at 38.5 mg/kg, ip administered 4 times per day for 3 days measured up to 4 days; type: organism-based; design: dose 38.5 mg/kg, route intraperitoneal; conditions: in vivo; procedure, shortened: as §1
# Mus musculus [3] = assay: Toxicity in chloroquine-sensitive Plasmodium berghei NK-173 infected Swiss albino mouse assessed as mortality at 38.5 mg/kg, ip qd for 3 days measured up to 4 days; type: organism-based; design: dose 38.5 mg/kg, route intraperitoneal; conditions: in vivo; procedure, shortened: as §1
# Mus musculus [4] = assay: Toxicity in chloroquine-sensitive Plasmodium berghei NK-173 infected Swiss albino mouse assessed as mortality at 76.9 mg/kg, ip qd for 3 days measured up to 4 days; type: organism-based; design: dose 76.9 mg/kg, route intraperitoneal; conditions: in vivo; procedure, shortened: as §1
# Mus musculus [5] = assay: Toxicity in chloroquine-sensitive Plasmodium berghei NK-173 infected Swiss albino mouse assessed as death day at 100 mg/kg, ip bid for 3 days measured up to 4 days; type: organism-based; design: dose 100 mg/kg, route intraperitoneal; conditions: in vivo; procedure, shortened: as §1
# Plasmodium berghei [6] = assay: Antimalarial activity against chloroquine-sensitive Plasmodium berghei NK-173 infected in Swiss albino mouse assessed as quantal survival at 38.5 mg/kg, ip administered 4 times per day for 3 days measured on day 14; type: functional, organism-based; design: dose 38.5 mg/kg; procedure, shortened: as §1
# Plasmodium berghei [7] = assay: Antimalarial activity against chloroquine-sensitive Plasmodium berghei NK-173 infected in Swiss albino mouse assessed as quantal survival at 38.5 mg/kg, ip qd for 3 days measured on day 14; type: functional, organism-based; design: dose 38.5 mg/kg; procedure, shortened: as §1
# Plasmodium berghei [8] = assay: Antimalarial activity against chloroquine-sensitive Plasmodium berghei NK-173 infected in Swiss albino mouse assessed as quantal survival at 76.9 mg/kg, ip qd for 3 days measured on day 14; type: functional, organism-based; design: dose 76.9 mg/kg; procedure, shortened: as §1
# Plasmodium berghei [9] = assay: Antimalarial activity against chloroquine-sensitive Plasmodium berghei NK-173 infected in Swiss albino mouse assessed as quantal survival at 100 mg/kg, ip bid for 3 days measured on day 14; type: functional, organism-based; design: dose 100 mg/kg; procedure, shortened: as §1
# Plasmodium berghei [10] = assay: Antimalarial activity against chloroquine-sensitive Plasmodium berghei NK-173 infected in Swiss albino mouse assessed as quantal survival at 38.5 mg/kg, ip qd for 3 days measured on day 10; type: functional, organism-based; design: dose 38.5 mg/kg; procedure, shortened: as §1
# Plasmodium berghei [11] = assay: Antimalarial activity against chloroquine-sensitive Plasmodium berghei NK-173 infected in Swiss albino mouse assessed as quantal survival at 76.9 mg/kg, ip qd for 3 days measured on day 10; type: functional, organism-based; design: dose 76.9 mg/kg; procedure, shortened: as §1
# Plasmodium berghei [12] = assay: Antimalarial activity against chloroquine-sensitive Plasmodium berghei NK-173 infected in Swiss albino mouse assessed as quantal survival at 38.5 mg/kg, ip qd for 3 days measured on day 9; type: functional, organism-based; design: dose 38.5 mg/kg; procedure, shortened: as §1
# Plasmodium berghei [13] = assay: Antimalarial activity against chloroquine-sensitive Plasmodium berghei NK-173 infected in Swiss albino mouse assessed as quantal survival at 38.5 mg/kg, ip administered 4 times per day for 3 days measured on day 8; type: functional, organism-based; design: dose 38.5 mg/kg; procedure, shortened: as §1
# Plasmodium berghei [14] = assay: Antimalarial activity against chloroquine-sensitive Plasmodium berghei NK-173 infected in Swiss albino mouse assessed as quantal survival at 38.5 mg/kg, ip administered 4 times per day for 3 days measured on day 7; type: functional, organism-based; design: dose 38.5 mg/kg; procedure, shortened: as §1
# Plasmodium berghei [15] = assay: Antimalarial activity against chloroquine-sensitive Plasmodium berghei NK-173 infected in Swiss albino mouse assessed as quantal survival at 76.9 mg/kg, ip qd for 3 days measured on day 7; type: functional, organism-based; design: dose 76.9 mg/kg; procedure, shortened: as §1
# Plasmodium berghei [16] = assay: Antimalarial activity against chloroquine-sensitive Plasmodium berghei NK-173 infected in Swiss albino mouse assessed as quantal survival at 38.5 mg/kg, ip qd for 3 days measured on day 7; type: functional, organism-based; design: dose 38.5 mg/kg; procedure, shortened: as §1
# Plasmodium berghei [17] = assay: Antimalarial activity against chloroquine-sensitive Plasmodium berghei NK-173 infected in Swiss albino mouse assessed as reduction parasitemia at 38.5 mg/kg, ip qd […] by Giemsa staining relative to control; type: functional; design: scale not given: the % may be the effect or the level left; conditions: route intraperitoneal
# Procedure, shortened: (§2)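 Four-day Peters test in female Swiss albino mice (18–20 g), groups of 10. Infected i.v. on day 0 with 10^6 parasitized RBC in 0.2 ml PBS, then dosed i.p. on days 0–3, stopped if toxicity appeared. Parasitemia read from Giemsa-stained tail-blood smears and reported as % reduction at day 4.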
# Plasmodium berghei [18] = assay: Antimalarial activity against chloroquine-sensitive Plasmodium berghei NK-173 infected in Swiss albino mouse assessed as reduction parasitemia at 76.9 mg/kg, […] by Giemsa staining relative to control; type: functional; design: scale not given: the % may be the effect or the level left; conditions: route intraperitoneal
# Plasmodium falciparum = assay: Antimalarial activity against Plasmodium falciparum 3D7 infected in human O positive erythrocytes assessed as reduction of parasite growth after 24 to 44 hrs by Giemsa staining; type: functional, organism-based
# Procedure, shortened: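 Sorbitol-synchronized ring-stage 3D7 parasites in O+ erythrocytes (5% v/v suspension, 0.5% parasitemia) exposed to compounds from DMSO stock for 44 h at 37 °C. Growth measured by pLDH ELISA after freeze-thaw hemolysis and by Giemsa thin smears at 24 and 44 h, counting at least 5000 erythrocytes. Expressed as % reduction against medium-only control.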
# [19] = Cytotoxicity against Swiss mouse peritoneal macrophages at 20 uM after 5 days by MTT assay; type: cell-based, Peritoneal macrophage cell
# Procedure, shortened: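 Thioglycolate-elicited peritoneal macrophages from female Swiss mice, 5 × 10^4/well in RPMI 1640 with 10% FCS, 25 mM Hepes and 2 mM L-glutamine. Washed at 4 h to remove fibroblasts. Drug-containing medium added at 48 h, stopped at day 5. Viability read by MTT.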
# [20] = tested on: Trypanosoma brucei brucei; assay: Trypanocidal activity against Trypanosoma brucei brucei by drug incubation infectivity test; type: functional; conditions: read-out: MEC
# Leishmania donovani [21] = assay: Antileishmanial activity against amastigotes forms of Leishmania donovani MHOM/ET/67/HU3 infected in Swiss mouse peritoneal macrophages at 20 uM after 5 days; type: functional, organism-based
# Procedure, shortened: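 Peritoneal macrophages from female Swiss mice (18–20 g) infected after 24 h with stationary-phase L. donovani promastigotes at 10 parasites per macrophage. Free promastigotes removed at 18 h, then amastigotes treated. Medium with drug renewed at 48 h, stopped at day 5. Percentage of infected macrophages scored microscopically after Giemsa staining. Run in triplicate.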
# Leishmania donovani [22] = assay: Antileishmanial activity against promastigote forms of Leishmania donovani MHOM/ET/67/HU3 after 3 days by MTT assay; type: functional, organism-based; conditions: MHOM/ET/67/HU3, 72 h
# Procedure, shortened: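 Log-phase promastigotes at 10^6 cells/mL in supplemented M-199. Serial dilutions gave final concentrations of 100 µM to 50 nM, in triplicate. Incubated 3 days at 27 °C, dark, 5% CO2. Viability read by MTT reduction, with Triton X100/HCl lysis and absorbance at 570 nm. IC50 ± SD.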
# Plasmodium berghei [23] = assay: Antimalarial activity against chloroquine-sensitive Plasmodium berghei NK-173 infected in Swiss albino mouse assessed as host survival at 38.5 mg/kg, ip administered 4 times per day for 3 days measured on day 30; type: functional; conditions: NK-173, ip, route intraperitoneal; procedure, shortened: as §1
# Plasmodium berghei [24] = assay: Antimalarial activity against chloroquine-sensitive Plasmodium berghei NK-173 infected in Swiss albino mouse assessed as host survival at 38.5 mg/kg, ip qd for 3 days measured on day 30; type: functional; conditions: NK-173, ip, route intraperitoneal; procedure, shortened: as §1
# Plasmodium berghei [25] = assay: Antimalarial activity against chloroquine-sensitive Plasmodium berghei NK-173 infected in Swiss albino mouse assessed as host survival at 76.9 mg/kg, ip qd for 3 days measured on day 30; type: functional; conditions: NK-173, ip, route intraperitoneal; procedure, shortened: as §1
# Mus musculus [26] = assay: Toxicity in chloroquine-sensitive Plasmodium berghei NK-173 infected Swiss albino mouse assessed as mortality at 51.5 mg/kg, ip administered 4 times per day for 3 days measured up to 4 days; type: organism-based; design: dose 51.5 mg/kg, route intraperitoneal; conditions: in vivo; procedure, shortened: as §1
# Plasmodium berghei [27] = assay: Antimalarial activity against chloroquine-sensitive Plasmodium berghei NK-173 infected in Swiss albino mouse assessed as quantal survival at 51.5 mg/kg, ip administered 4 times per day for 3 days measured on day 14; type: functional, organism-based; design: dose 51.5 mg/kg; procedure, shortened: as §1
# Plasmodium berghei [28] = assay: Antimalarial activity against chloroquine-sensitive Plasmodium berghei NK-173 infected in Swiss albino mouse assessed as quantal survival at 51.5 mg/kg, ip administered 4 times per day for 3 days measured on day 10; type: functional, organism-based; design: dose 51.5 mg/kg; procedure, shortened: as §1
# Plasmodium berghei [29] = assay: Antimalarial activity against chloroquine-sensitive Plasmodium berghei NK-173 infected in Swiss albino mouse assessed as quantal survival at 51.5 mg/kg, ip administered 4 times per day for 3 days measured on day 9; type: functional, organism-based; design: dose 51.5 mg/kg; procedure, shortened: as §1
# Plasmodium berghei [30] = assay: Antimalarial activity against chloroquine-sensitive Plasmodium berghei NK-173 infected in Swiss albino mouse assessed as quantal survival at 51.5 mg/kg, ip administered 4 times per day for 3 days measured on day 8; type: functional, organism-based; design: dose 51.5 mg/kg; procedure, shortened: as §1
# Plasmodium berghei [31] = assay: Antimalarial activity against chloroquine-sensitive Plasmodium berghei NK-173 infected in Swiss albino mouse assessed as quantal survival at 51.5 mg/kg, ip administered 4 times per day for 3 days measured on day 7; type: functional, organism-based; design: dose 51.5 mg/kg; procedure, shortened: as §1
# Plasmodium berghei [32] = assay: Antimalarial activity against chloroquine-sensitive Plasmodium berghei NK-173 infected in Swiss albino mouse assessed as reduction parasitemia at 51.5 mg/kg, ip treated […] by Giemsa staining relative to control; type: functional; design: scale not given: the % may be the effect or the level left; conditions: route intraperitoneal; procedure, shortened: as §2
# Plasmodium berghei [33] = assay: Antimalarial activity against chloroquine-sensitive Plasmodium berghei NK-173 infected in Swiss albino mouse assessed as host survival at 51.5 mg/kg, ip administered 4 times per day for 3 days measured on day 30; type: functional; conditions: NK-173, ip, route intraperitoneal; procedure, shortened: as §1
compound,measurement,setting,value
COc1cc(-c2c3nc(c(N4C(=O)CC[C@H]4C(=O)O)c4ccc([nH]4)c(-c4cc(OC)c(OC)c(OC)c4)c4nc(cc5ccc2[nH]5)C=C4)C=C3)cc(OC)c1OC,survival at 100 mg/kg,Plasmodium berghei [1],0%
same,Activity,Mus musculus [2],Non-toxic
same,Activity,Mus musculus [3],Non-toxic
same,Activity,Mus musculus [4],Non-toxic
same,Time,Mus musculus [5],2 days
same,Survival,Plasmodium berghei [6],inactive
same,Survival,Plasmodium berghei [7],inactive
same,Survival,Plasmodium berghei [8],inactive
same,Survival,Plasmodium berghei [9],inactive
same,Survival,Plasmodium berghei [10],inactive
same,Survival,Plasmodium berghei [11],inactive
same,Survival,Plasmodium berghei [12],inactive
same,Survival,Plasmodium berghei [13],Active
same,Survival,Plasmodium berghei [14],Active
same,Survival,Plasmodium berghei [15],Active
same,Survival,Plasmodium berghei [16],Active
same,Activity,Plasmodium berghei [17],0%
same,Activity,Plasmodium berghei [18],40%
same,IC50,Plasmodium falciparum,0.02 µM
same,CC50 at 120 h,[19],> 100 µM
same,minimal effective concentration,[20],25 µM
same,Activity,Leishmania donovani [21],inactive
same,IC50,Leishmania donovani [22],57.2 µM
same,survival at 38.5 mg/kg,Plasmodium berghei [23],0%
same,survival at 38.5 mg/kg,Plasmodium berghei [24],0%
same,survival at 76.9 mg/kg,Plasmodium berghei [25],0%
COc1cc(-c2c3nc(cc4ccc([nH]4)c(-c4cc(OC)c(OC)c(OC)c4)c4nc(cc5ccc2[nH]5)C=C4)C=C3)cc(OC)c1OC,IC50,Plasmodium falciparum,> 20 µM
same,CC50 at 120 h,[19],> 100 µM
same,minimal effective concentration,[20],> 100 µM
same,Activity,Leishmania donovani [21],inactive
same,IC50,Leishmania donovani [22],≥ 100 µM
CCN(CC)CCCC(C)Nc1ccnc2cc(Cl)ccc12 (centres undefined) [CHLOROQUINE],Activity,Mus musculus [26],Non-toxic
same,Survival,Plasmodium berghei [27],Active
same,Survival,Plasmodium berghei [28],Active
same,Survival,Plasmodium berghei [29],Active
same,Survival,Plasmodium berghei [30],Active
same,Survival,Plasmodium berghei [31],Active
same,Activity,Plasmodium berghei [32],100%
same,survival at 51.5 mg/kg,Plasmodium berghei [33],100%
